# Source: PubChem (several laboratories)
# Shown are actives, neighbours in structure and some others; about 4.1% of the full set was active somewhere.
# Cl transport mod = modulates chloride dependent transport by human KCC2; AID 1456; Q9H2X9; KCC2 cells, thallium flux FluoZin-2 fluorescence; B-score of Tl+ flux slope (higher = more flux/activation; lower = inhibition) at 10 µM; 190,000 tested, 2.2% active;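 active = thallium flux slope and its plate-corrected score both differing from the plate sample mean at a set confidence after two filtering rounds, in either direction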;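 also: slope of fluorescence scaled to starting intensity during 10 to 20 s after thallium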
# Target sequence (Q9H2X9 whole entry, looked up): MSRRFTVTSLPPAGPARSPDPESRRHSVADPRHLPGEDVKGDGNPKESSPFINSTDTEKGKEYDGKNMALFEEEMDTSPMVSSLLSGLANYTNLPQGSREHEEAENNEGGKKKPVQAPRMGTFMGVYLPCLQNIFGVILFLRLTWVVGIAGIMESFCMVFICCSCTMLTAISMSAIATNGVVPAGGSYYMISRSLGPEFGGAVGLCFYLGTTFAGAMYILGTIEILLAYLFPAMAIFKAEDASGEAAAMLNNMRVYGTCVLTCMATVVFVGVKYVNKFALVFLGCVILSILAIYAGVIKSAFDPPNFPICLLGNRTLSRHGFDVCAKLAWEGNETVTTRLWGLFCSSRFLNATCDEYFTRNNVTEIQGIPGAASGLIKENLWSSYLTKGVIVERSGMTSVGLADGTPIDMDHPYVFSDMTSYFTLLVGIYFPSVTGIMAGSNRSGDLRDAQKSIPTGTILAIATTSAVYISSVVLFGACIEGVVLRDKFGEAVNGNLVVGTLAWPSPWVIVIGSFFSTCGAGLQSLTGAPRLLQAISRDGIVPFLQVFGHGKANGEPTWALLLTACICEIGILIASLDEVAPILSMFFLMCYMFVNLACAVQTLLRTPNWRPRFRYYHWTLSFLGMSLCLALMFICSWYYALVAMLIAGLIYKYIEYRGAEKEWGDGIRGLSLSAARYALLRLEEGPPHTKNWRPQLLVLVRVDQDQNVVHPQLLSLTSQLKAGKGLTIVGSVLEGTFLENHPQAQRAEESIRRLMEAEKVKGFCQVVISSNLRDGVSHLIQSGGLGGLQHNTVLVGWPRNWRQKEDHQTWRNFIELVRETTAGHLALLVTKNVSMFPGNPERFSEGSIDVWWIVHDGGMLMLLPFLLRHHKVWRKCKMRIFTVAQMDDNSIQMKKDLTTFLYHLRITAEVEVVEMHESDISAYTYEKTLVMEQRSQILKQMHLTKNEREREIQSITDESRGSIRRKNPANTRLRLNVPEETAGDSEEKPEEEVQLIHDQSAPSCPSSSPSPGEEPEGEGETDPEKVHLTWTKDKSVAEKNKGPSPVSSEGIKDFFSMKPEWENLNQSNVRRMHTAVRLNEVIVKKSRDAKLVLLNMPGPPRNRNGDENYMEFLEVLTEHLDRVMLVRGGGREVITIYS
# KCNK9 block = inhibitors of human KCNK9 two-pore domain potassium channel; B-score at 10 µM; 310,000 tested, 1.2% active; Q9NPC2; HEK293 KCNK9, FluxOR thallium flux fluorescence; active compounds read low;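 active = ratio B-score over 3 SD below the library mean, with starting fluorescence within 5 SD of its mean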;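 also: negative B-score means less thallium flux so channel inhibition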
# KCNQ1 block = blocks the human KCNQ1 potassium channel | B-score at 10 µM | CHO-K1 KCNQ1, FluxOR thallium flux fluorescence; active compounds read high | P51787 | 310,000 tested, 1.3% active | AID 2642;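 active = compounds whose thallium flux B-score, printed positive for inhibition, exceeds three library SD while starting fluorescence stays within three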;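 also: channel opened by potassium depolarization with thallium stimulus after 20 min compound exposure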
# KCNQ1 act = human KCNQ1 channel potentiation or activation | CHO-K1 KCNQ1, thallium flux FluxOR fluorescence; active compounds read high | B-score at 10 µM | 310,000 tested, 0.35% active;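 active = fluorescence ratio B-score, a plate-corrected score, at least three library SD, with initial intensity B-score within 5 SD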
#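 Test system: CHO-K1 cells stably expressing KCNQ1 / Medium: assay buffer / Also added: depolarizing K+/Tl+ stimulus, K2SO4 and Tl2SO4 each 12.5 mM in 5x stock / Incubation: 90 min dye loading and 20 min compound exposure, both at room temperature / Signal: thallium influx via FluxOR fluorescence, kinetic imaging / Evaluation: B score of baseline-normalized fluorescence ratio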
# KCNK3 inh = human KCNK3 channel inhibition, primary screen; O14649; CHO-KCNK3 thallium flux, FluxOR fluorescence; active compounds read low; B-score at 10 µM; 340,000 tested, 0.84% active; AID 602410;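 active = B-score under library mean minus 4 SD, starting fluorescence ratio at most library mean plus 5 SD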;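 also: more negative B-score means stronger inhibition of thallium flux through KCNK3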
# hERG rescue = hERG (human) protection from proarrhythmic block; Q12809; CHO-hERG, FluxOR thallium flux, dofetilide IC70 present; activation (rescue from dofetilide block), less the hit threshold, % at 10 µM; 310,000 tested, 0.51% active; AID 1511;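 active = activation above the mean of controls blocked by dofetilide plus 5 SD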;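 also: thallium influx through hERG after potassium depolarization seen as dye fluorescence rise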
# KCNQ1 inh valid = reconfirmed blocker of the human KCNQ1 potassium channel; shares compounds with KCNQ1 block; KCNQ1 cell line, FluxOR thallium flux fluorescence; inhibition, % at 10 µM; 1,600 tested, 93% active; AID 588353;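 active = primary screen active, with duplicate mean exceeding buffer control mean plus 3 SD of buffer wells, cut at about 28% in these data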
# CHO KCNQ1 ctr = activity in parental CHO cells lacking KCNQ1. shares compounds with KCNQ1 block. parental CHO-K1, FluxOR thallium flux fluorescence ratio; active compounds read low; zero means no signal rise above baseline. fluorescence ratio (Tl flux) at 10 µM. 1,600 tested, 21% active. AID 588366;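 active = mean of duplicate thallium-flux fluorescence ratios in parental host cells more than 5 SD below the buffer control mean, cut at about 0.38 in these data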;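 also: ratio is peak minus minimum fluorescence divided by baseline fluorescence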
# KCNQ1 APC inh = human KCNQ1 inhibition validated by electrophysiology. KCNQ1-CHO cells, automated patch clamp current. shares compounds with KCNQ1 block. 490 tested, 20% active. calls only at 10 µM;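 active = KCNQ1 current drop exceeding 3 SD of negative control wells, seen in both duplicate runs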;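 also: steady state current during a 2 s step from -80 to +40 mV; negative values mean current inhibition and positive values mean potentiation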
# KCNQ2 spec = selectivity of KCNQ1 inhibitors: inhibition of rat KCNQ2 channel | AID 651746 | shares compounds with KCNQ1 block | inhibition, % at 10 µM | 1,600 tested, 71% active | KCNQ2 cells, FluxOR thallium flux fluorescence;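 active = mean percent inhibition of the KCNQ2 thallium signal more than 5 SD above the buffer-only control wells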;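 also: KCNQ2 expressed in CHO cells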
# KCNQ1 KCNE1 spec = human KCNQ1/KCNE1 inhibition in KCNQ1 specificity screen; 1,600 tested, 77% active; shares compounds with KCNQ1 block; inhibition, % at 10 µM; KCNQ1/KCNE1 cells, FluxOR thallium flux fluorescence;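 active = mean percent inhibition of duplicate wells above the buffer-only control mean plus 3 SD of those controls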
# KCNK9 inh conf = confirmation of human KCNK9 potassium channel inhibitors | inhibition, % at 10 µM | 4,900 tested, 43% active | HEK293 KCNK9 cells, FluxOR thallium flux fluorescence | shares compounds with KCNK9 block;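 active = thallium signal inhibited by more than 5 SD of the compound-free buffer control wells, on both duplicate plates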
# Kir21 sel = selectivity of KCNK9 modulators against mouse Kir2.1 | shares compounds with KCNK9 block | Kir2.1 cells, FluxOR thallium flux fluorescence | inhibition, % at 10 µM | 4,900 tested, 4% active;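 active = thallium signal drop more than 5 SD beyond the mean of the no-compound control wells, seen in both duplicate plates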;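 also: signal is fluorescence rise after thallium addition divided by baseline fluorescence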
# KCNK9 uninduced = second check of KCNK9 modulator effects in non-induced HEK293 cells | inhibition, % at 10 µM | shares compounds with KCNK9 block | 4,900 tested, 40% active | FluxOR thallium flux | AID 492997;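 active = thallium signal drop beyond 5 SD of the untreated control mean, on both duplicate plates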
# Hits are given with their value; n = inactive; x = no result shown; + = active, no number.
SMILES,Cl transport mod,KCNK9 block,KCNQ1 block,KCNQ1 act,KCNK3 inh,hERG rescue,KCNQ1 inh valid,CHO KCNQ1 ctr,KCNQ2 spec,KCNQ1 KCNE1 spec,KCNK9 inh conf,Kir21 sel,KCNK9 uninduced,others
CCOC(=O)c1cnc2ccc(OCC)cc2c1N(C)Cc1ccccc1,n,n,6,n,n,n,148,0.34,154%,198%,n,n,23%,
O=C(c1cccc(C(F)(F)F)c1)N1CCOC12CCN(c1ncc(C(F)(F)F)cc1Cl)CC2,n,n,n,n,n,n,x,x,x,x,n,n,n,
O[C@@H]1CN(Cc2ccc(-n3cccn3)cc2)CC[C@H]1N1CCN(c2ccccc2F)CC1,x,n,n,n,n,n,x,x,x,x,x,x,x,
CN(CC(=O)Nc1ccccc1Br)C(=O)c1ccccc1-c1nc2ccccc2s1,x,n,n,n,n,n,x,x,x,x,x,x,x,
COc1ccccc1CCNC(=O)c1cc(COc2cccc(C(F)(F)F)c2)on1,x,n,7,n,n,n,100,n,88%,98%,n,n,n,KCNQ1 APC inh=n
CC(C)c1cc(C(=O)N2CCCC(C(=O)c3ccc4ccccc4c3)C2)on1 (stereo not drawn),n,n,6,n,n,n,n,n,91%,35%,n,n,n,
CCOc1ccc(S(=O)(=O)NNC(=S)Nc2ccc(Br)cc2)cc1,n,n,n,n,n,n,x,x,x,x,x,x,x,
Clc1ccc(-c2cc3ccccc3nc2N2CCOCC2)cc1,x,n,11,n,n,n,130,n,98%,182%,n,n,28%,
COc1ccc(S(=O)(=O)N2CCN(c3cccc(C)c3C)CC2)cc1,n,n,9,n,n,n,+,0.35,n,n,n,n,n,
COc1ccccc1C/C(N)=N/OC(=O)COc1ccc(C)cc1C,x,n,n,n,n,n,x,x,x,x,n,n,n,
O=C(O)/C=C\C(=O)Nc1ccc(N2CCN(c3ccc(Cl)c(Cl)c3)CC2)cc1,n,n,n,n,n,n,x,x,x,x,n,n,n,
COc1ccccc1CNC(=O)COC(=O)c1nccnc1N,x,n,n,n,n,n,x,x,x,x,x,x,x,
CC1=NNC(=O)/C1=C\c1cn(-c2ccccc2)nc1-c1ccccc1,n,n,n,n,n,n,x,x,x,x,n,n,n,
Cc1cccc(N(CC(=O)NC2CC3CCC2C3)S(=O)(=O)c2ccccc2)c1 (stereo not drawn),x,n,6,n,n,n,50,n,79%,61%,n,n,n,
Cc1ccc(-n2c(-c3ccccc3)c[n+]3c2CCc2ccccc2-3)c(C)c1,n,-13,15,n,-9.9,n,98,0.38,95%,34%,46%,64%,36%,
CC(=O)NS(=O)(=O)c1ccc(NC(=O)[C@@H]2CCCN2S(=O)(=O)c2ccc(Cl)cc2)cc1,x,x,x,x,n,x,x,x,x,x,x,x,x,
CCN(CC(=O)Nc1cc(S(=O)(=O)N2CCCCC2)ccc1Cl)Cc1ccccc1,x,n,11,n,n,n,86,n,104%,136%,n,n,n,
